Experimental findings from ChEMBL document CHEMBL1145195 (J Med Chem, 2005) are described below.

SMILES strings stand for the structures. A value given as a limit tells only on which side of the number the result lay.

As usually defined, the Ki is the equilibrium dissociation constant of an inhibitor or competing ligand from its target. A higher Ki goes with weaker binding. The term bioavailability denotes the share of a dose that reaches the circulation, judged against a reference dose that is usually intravenous. A lower bioavailability goes with little systemic uptake. For orientation: half-life means how long it takes for the measured level to halve. Higher therefore signals slow loss. In general, clearance refers to the volume of plasma or blood freed of the substance per unit of time.

For data set [1], the system named is Caco-2. Kind of data set: Apparent cell permeability in Caco-2 cell line. The format is functional, cell-based. The settings on record: Homo sapiens. (In general: Caco-2 monolayers are a common model of the intestinal barrier.)
In a further data set the target is Prothrombin (Homo sapiens, UniProt P00734). Kind of data set: Binding affinity against human thrombin.
In data set [2] the target is T1, Coagulation factor X (Homo sapiens, UniProt P00742). Kind of data set: Binding affinity against human Coagulation factor Xa.
Target sequence in this assay (P00742 41-179 limits assumed): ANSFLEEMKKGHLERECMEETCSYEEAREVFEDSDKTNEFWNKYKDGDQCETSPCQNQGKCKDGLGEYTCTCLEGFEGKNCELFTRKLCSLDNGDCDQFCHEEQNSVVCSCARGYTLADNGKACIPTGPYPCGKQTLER
Target sequence in this assay (P00742 235-488 limits assumed): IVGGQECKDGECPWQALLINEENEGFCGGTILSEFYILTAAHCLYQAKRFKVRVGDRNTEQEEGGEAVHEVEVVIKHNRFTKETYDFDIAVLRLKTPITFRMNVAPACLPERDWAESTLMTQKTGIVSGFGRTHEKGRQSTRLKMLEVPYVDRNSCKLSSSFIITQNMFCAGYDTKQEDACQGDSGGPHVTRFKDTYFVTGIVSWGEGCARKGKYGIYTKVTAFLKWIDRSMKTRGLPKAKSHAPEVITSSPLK
In a further data set the target is Serine protease 1 (Homo sapiens, UniProt P07477). Kind of data set: Binding affinity determined against human trypsin.
A short description of data set [3]: Activated partial thromboplastin time was determined in human plasma. Format: functional. In outline: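 Pooled human plasma obtained by centrifugation at 2000g for 10 min, kept on ice. Inhibitor taken from a 10 mM DMSO stock, diluted in plasma, held on ice. Five to seven concentrations, each in duplicate. Alexin aPTT reagent added after plasma warmed 1 min at 37 °C. Clotting time compared with control plasma; the concentration doubling aPTT is reported.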

Data set [4] deals with Urokinase-type plasminogen activator (Homo sapiens, UniProt P00749). Kind of data set: Binding affinity determined against human urokinase.
The next data set deals with Chymotrypsinogen B (Homo sapiens, UniProt P17538). Kind of data set: Binding affinity determined against human Chymotrypsin. The method, boiled down:
(§1)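 Absorbance at 405 nm followed for 30 min. Percent activity taken from rates against no-inhibitor controls, then converted to Ki using Km and substrate concentration. Run in duplicate alongside internal standards.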

Data set [5] in a line: Steady state volume of distribution in dogs upon 0.4 mg/kg intravenous administration. The note with it: dog, in vivo, read-out: Vdss. On the set-up: dose 0.4 mg/kg, route intravenous. Format: ADME, organism-based, Canis lupus familiaris. In outline: (§2)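 Dogs dosed with the compounds as TFA salts in an N-in-1 (cassette) format, 0.4 mg/kg intravenously and 0.2 mg/kg orally.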

A short description of data set [6]: Oral bioavailability of compound was determined in dogs upon 0.2 mg/kg administration. The format is ADME, organism-based, Canis lupus familiaris. The settings on record: dog, in vivo. In outline: as §2
Data set [7] can be described thus: Half life in dogs upon 0.4 mg/kg intravenous administration. The note with it: dog, in vivo. On the set-up: dose 0.4 mg/kg, route intravenous. The format is ADME, organism-based, Canis lupus familiaris. The method, boiled down:
as §2

Data set [8] can be described thus: Binding affinity against human plasma protein was determined. Format: ADME, cell-free. The method, boiled down: (§3)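 Human or rabbit plasma protein binding determined by equilibrium dialysis.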
Data set [9] addresses Vitamin K-dependent protein C (Homo sapiens, UniProt P04070). Kind of data set: Binding affinity determined against human activated protein C. The method, boiled down: as §1
For data set [10], the system named is Caco-2. Kind of data set: Apparent permeability in Caco-2 (human carcinoma) cells.
Data set [11] can be described thus: Binding affinity of compound was determined against rabbit plasma protein. The format is ADME, cell-free, Oryctolagus cuniculus. The method, boiled down: as §3
Another data set deals with Coagulation factor XI (Homo sapiens, UniProt P03951). Kind of data set: Binding affinity determined against coagulation factor XI. The method, boiled down:
as §1

Data set [12] in a line: Binding affinity of compound was determined against human plasma protein. The format is ADME, cell-free. In outline:
as §3

The nature of data set [13]: Oral bioavailability in dogs at 0.2 mg/kg (n=2). The settings on record: dog, in vivo. The format is ADME, organism-based, Canis lupus familiaris. In outline:
(§4)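 Dog pharmacokinetics with compounds given as TFA salts in an N-in-1 (cassette) format, at 0.4 mg/kg intravenously and 0.2 mg/kg orally.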

Another data set concerns the target Coagulation factor IX (Homo sapiens, UniProt P00740). Kind of data set: Binding affinity against human Coagulation factor IX.
The next data set has as its target T2, Coagulation factor VII (Homo sapiens, UniProt P08709).
T2 sequence (P08709 whole entry): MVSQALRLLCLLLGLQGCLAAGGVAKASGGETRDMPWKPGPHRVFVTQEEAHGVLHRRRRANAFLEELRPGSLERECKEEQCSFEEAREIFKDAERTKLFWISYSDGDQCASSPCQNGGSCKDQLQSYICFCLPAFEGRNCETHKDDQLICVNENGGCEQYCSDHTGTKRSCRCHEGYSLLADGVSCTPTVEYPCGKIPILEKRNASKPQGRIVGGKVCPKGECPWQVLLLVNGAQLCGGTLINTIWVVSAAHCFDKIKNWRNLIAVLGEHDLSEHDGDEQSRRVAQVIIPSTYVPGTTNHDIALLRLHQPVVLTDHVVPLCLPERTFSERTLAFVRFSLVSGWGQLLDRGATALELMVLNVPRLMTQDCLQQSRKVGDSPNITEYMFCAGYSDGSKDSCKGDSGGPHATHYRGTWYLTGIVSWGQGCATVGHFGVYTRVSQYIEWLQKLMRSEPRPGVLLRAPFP
Kind of data set: Binding affinity against human Coagulation factor VII.

Data set [14] can be described thus: Clearance in dogs at 0.4 mg/kg intravenous administration. Format: ADME, organism-based, Canis lupus familiaris. The note with it: dog, in vivo. On the set-up: dose 0.4 mg/kg, route intravenous. In outline:
as §4

Data set [15] is described as follows: Oral bioavailability of compound was determined in dogs upon administration of 0.2 mg/kg. The format is ADME, organism-based, Canis lupus familiaris. The settings on record: dog, in vivo. The method, boiled down:
as §4

Data set [16] concerns the target T1, Coagulation factor X. Kind of data set: Binding affinity against blood clotting factor X.
Target sequence in this assay (P00742 whole entry, looked up): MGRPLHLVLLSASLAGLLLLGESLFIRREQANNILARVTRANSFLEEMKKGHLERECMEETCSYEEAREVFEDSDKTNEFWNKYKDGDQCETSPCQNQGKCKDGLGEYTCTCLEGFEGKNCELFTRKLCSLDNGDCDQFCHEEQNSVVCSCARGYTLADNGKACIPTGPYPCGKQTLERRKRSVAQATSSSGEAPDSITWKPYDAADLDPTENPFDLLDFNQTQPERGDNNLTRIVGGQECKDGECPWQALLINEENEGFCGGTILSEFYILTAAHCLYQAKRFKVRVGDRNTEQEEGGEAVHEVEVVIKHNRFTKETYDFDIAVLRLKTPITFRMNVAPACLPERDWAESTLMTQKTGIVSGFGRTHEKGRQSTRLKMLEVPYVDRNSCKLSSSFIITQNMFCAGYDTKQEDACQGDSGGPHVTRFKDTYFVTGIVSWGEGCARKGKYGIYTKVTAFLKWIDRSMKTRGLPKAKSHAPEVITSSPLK
A short description of data set [17]: Half life period in dogs at 0.4 mg/kg intravenous administration. The format is ADME, organism-based, Canis lupus familiaris. On the set-up: dose 0.4 mg/kg, route intravenous. The settings on record: dog, in vivo. The method, boiled down:
as §4

Data set [18] is described as follows: Steady state volume of distribution in dogs at 0.4 mg/kg intravenous administration. Format: ADME, organism-based, Canis lupus familiaris. On the set-up: dose 0.4 mg/kg, route intravenous. The note with it: dog, in vivo, read-out: Vdss. In outline: as §4

Sequence of Serine protease 1 (P07477 whole entry): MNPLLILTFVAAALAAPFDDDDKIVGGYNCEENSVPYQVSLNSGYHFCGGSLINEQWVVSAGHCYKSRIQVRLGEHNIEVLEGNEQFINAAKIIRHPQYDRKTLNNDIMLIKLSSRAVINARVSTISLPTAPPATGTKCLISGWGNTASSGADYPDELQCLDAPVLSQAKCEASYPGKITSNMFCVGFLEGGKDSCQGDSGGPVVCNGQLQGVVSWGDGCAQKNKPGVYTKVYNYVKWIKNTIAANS
Sequence of Chymotrypsinogen B (P17538 34-164 limits assumed, other chains not shown): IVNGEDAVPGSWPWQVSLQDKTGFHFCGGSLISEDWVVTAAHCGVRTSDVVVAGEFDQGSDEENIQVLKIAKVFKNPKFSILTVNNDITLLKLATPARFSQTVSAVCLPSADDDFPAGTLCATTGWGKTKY
Sequence of Chymotrypsinogen B (P17538 167-263 limits assumed, other chains not shown): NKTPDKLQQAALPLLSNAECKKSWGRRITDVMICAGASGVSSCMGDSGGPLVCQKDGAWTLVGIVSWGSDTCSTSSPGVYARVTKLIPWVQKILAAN
Sequence of Vitamin K-dependent protein C (P04070 43-197 limits assumed): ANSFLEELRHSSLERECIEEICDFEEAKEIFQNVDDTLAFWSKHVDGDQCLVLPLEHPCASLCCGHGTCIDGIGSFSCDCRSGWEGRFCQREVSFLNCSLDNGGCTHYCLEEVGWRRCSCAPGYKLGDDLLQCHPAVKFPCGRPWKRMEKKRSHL
Sequence of Vitamin K-dependent protein C (P04070 212-461 limits assumed): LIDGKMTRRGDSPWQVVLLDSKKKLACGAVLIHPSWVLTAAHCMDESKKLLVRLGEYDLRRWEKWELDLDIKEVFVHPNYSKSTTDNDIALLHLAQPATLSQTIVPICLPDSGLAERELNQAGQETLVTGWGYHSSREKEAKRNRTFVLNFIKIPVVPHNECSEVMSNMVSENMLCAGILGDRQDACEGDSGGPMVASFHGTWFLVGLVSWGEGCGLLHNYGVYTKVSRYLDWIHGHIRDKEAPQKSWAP
Sequence of Coagulation factor XI (P03951 19-387 limits assumed): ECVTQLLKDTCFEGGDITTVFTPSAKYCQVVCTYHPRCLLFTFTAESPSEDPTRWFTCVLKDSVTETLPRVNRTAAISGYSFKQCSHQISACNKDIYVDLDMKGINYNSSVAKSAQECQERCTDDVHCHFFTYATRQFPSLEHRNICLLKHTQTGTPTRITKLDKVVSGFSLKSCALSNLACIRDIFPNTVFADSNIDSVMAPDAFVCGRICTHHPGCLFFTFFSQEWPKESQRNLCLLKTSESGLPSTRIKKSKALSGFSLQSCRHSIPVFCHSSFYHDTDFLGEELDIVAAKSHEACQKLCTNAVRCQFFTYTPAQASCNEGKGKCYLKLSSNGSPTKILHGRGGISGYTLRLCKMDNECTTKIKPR
Sequence of Coagulation factor XI (P03951 388-625 limits assumed): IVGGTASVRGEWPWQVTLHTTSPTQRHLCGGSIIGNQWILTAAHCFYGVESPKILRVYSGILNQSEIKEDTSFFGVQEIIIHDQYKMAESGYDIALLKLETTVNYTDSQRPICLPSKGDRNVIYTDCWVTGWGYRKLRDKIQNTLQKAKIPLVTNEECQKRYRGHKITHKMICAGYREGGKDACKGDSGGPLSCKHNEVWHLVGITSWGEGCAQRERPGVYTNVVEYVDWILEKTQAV
Sequence of Coagulation factor IX (P00740 47-191 limits assumed): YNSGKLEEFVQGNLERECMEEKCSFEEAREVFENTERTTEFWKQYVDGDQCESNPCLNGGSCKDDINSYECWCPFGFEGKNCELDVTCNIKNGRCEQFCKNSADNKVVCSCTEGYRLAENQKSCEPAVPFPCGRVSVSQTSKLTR
Sequence of Coagulation factor IX (P00740 227-461 limits assumed): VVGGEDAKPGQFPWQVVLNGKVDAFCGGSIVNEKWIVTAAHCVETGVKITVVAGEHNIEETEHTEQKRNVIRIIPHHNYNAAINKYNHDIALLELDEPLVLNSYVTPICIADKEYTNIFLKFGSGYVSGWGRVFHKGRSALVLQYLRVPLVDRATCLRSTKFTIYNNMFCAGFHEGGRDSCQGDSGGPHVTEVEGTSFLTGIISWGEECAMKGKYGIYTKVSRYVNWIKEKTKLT

On to `Nc1noc2ccc(-n3nc(C(F)(F)F)cc3C(=O)Nc3ccc(-n4ccnc4CO)cc3F)cc12`, for which the Permeability in the data set with Caco-2 [1] was determined as 0.1 ×10⁻⁶ cm/s. The values for the Ki at Prothrombin and at Coagulation factor X [2] were 1700 nM and 1 nM, respectively.
As to `Nc1noc2ccc(-n3nc(C(F)(F)F)cc3C(=O)Nc3ccc(C(=O)N4CCCC4)cc3F)cc12`, the inhibition constant Ki on Serine protease 1 is greater than 5200 nM; at Prothrombin, 8000 nM; on Coagulation factor X [2] it was 0.92 nM. In the data set with Caco-2 [1], the Permeability was 24.9 ×10⁻⁶ cm/s. Further, in [3], the “concentration doubling aPTT” value was 13.8 µM.
For the compound `Cc1nccn1-c1ccc(NC(=O)c2cc(C(F)(F)F)nn2-c2ccc3onc(N)c3c2)cc1`, in the data set with Caco-2 [1], the Permeability was 0.82 ×10⁻⁶ cm/s. Further, the Ki at Prothrombin stood at 1100 nM; at Coagulation factor X [2], 0.6 nM.
As for `Nc1noc2ccc(-n3nc(C(F)(F)F)cc3C(=O)Nc3ccc(-c4ccccc4S(N)(=O)=O)cc3F)cc12`, the results for the Ki at Serine protease 1, on Prothrombin and on Coagulation factor X [2] were greater than 1600 nM, 2300 nM and 0.16 nM, respectively. Moreover, the Permeability in the data set on Caco-2 [1] was less than 0.1 ×10⁻⁶ cm/s.
With `Cn1ccnc1-c1ccc(NC(=O)c2cc(C(F)(F)F)nn2-c2ccc3onc(N)c3c2)c(F)c1`, the Ki is greater than 2500 nM at Serine protease 1, 34 nM at Prothrombin and 0.51 nM on Coagulation factor X [2]. For the same compound, in the data set on Caco-2 [1], the Permeability was determined as 4.69 ×10⁻⁶ cm/s. For the same compound, the “concentration doubling aPTT” value in data set [3] came out at 9.4 µM.
Taken in the same sequence, the figures for `Nc1noc2ccc(-n3nc(C(F)(F)F)cc3C(=O)Nc3ccc(-c4ccncc4S(N)(=O)=O)cc3F)cc12` were greater than 4200 nM, 740 nM, 0.1 nM, 0.54 ×10⁻⁶ cm/s and 15.5 µM.
For `CS(=O)(=O)c1ccccc1-c1ccc(NC(=O)c2cc(C(F)(F)F)nn2-c2cccc(CN)c2)c(F)c1`, the Ki (in data set [4]; at Chymotrypsinogen B) was greater than 17000 nM in each case. This compound displayed an ID50 in the data set filed under Oryctolagus cuniculus of 1.1 µmol/kg/h.
As to `CN(C)Cc1nccn1-c1ccc(NC(=O)c2cc(C(F)(F)F)nn2-c2ccc3onc(N)c3c2)c(F)c1.Cl` [RAZAXABAN HYDROCHLORIDE], in data set [5], the Vd was determined as 5.3 L/kg. For the same compound, the bioavailability in data set [6] amounted to 84%. The compound further showed a half-life in [7] of 3.4 h. The Binding in data set [8] came out at 90.5%; in [11], 93.4%. Besides, the Ki in [9] is 19700 nM; at Coagulation factor XI it was greater than 12000 nM. Also, the Permeability in the data set with Caco-2 [10] was 5.56 ×10⁻⁶ cm/s. Further, the ID50 in the data set filed under Oryctolagus cuniculus is 1.6 µmol/kg/h.
For `Cc1nccn1-c1ccc(NC(=O)c2cc(C(F)(F)F)nn2-c2ccc3onc(N)c3c2)c(C(N)=O)c1`, the Ki at Prothrombin was greater than 21000 nM; on Coagulation factor X [2], 7.7 nM.
For the compound `Cc1nccn1-c1ccc(NC(=O)c2cc(C(F)(F)F)nn2-c2ccc3onc(N)c3c2)c(F)c1`, the Permeability in the data set with Caco-2 [1] was 7.41 ×10⁻⁶ cm/s. The Binding in data set [12] was 98%. Also, the “concentration doubling aPTT” value in data set [3] came out at 24.4 µM. At Coagulation factor X [2], this compound gave a Ki of 0.7 nM.
`CC(C)c1nccn1-c1ccc(NC(=O)c2cc(C(F)(F)F)nn2-c2ccc3onc(N)c3c2)c(F)c1`: on Coagulation factor X [2], the Ki came to 1.6 nM.
For `COc1cc(-n2ccnc2C)ccc1NC(=O)c1cc(C(F)(F)F)nn1-c1ccc2onc(N)c2c1`, the inhibition constant (Ki) stood at 200 nM at Prothrombin and 2.8 nM at Coagulation factor X [2].
Consider `Nc1noc2ccc(-n3nc(C(F)(F)F)cc3C(=O)Nc3ccc(-n4ccnc4CN4CCCC4)cc3F)cc12`, for which the Permeability with Caco-2 [1] was found to be 23 ×10⁻⁶ cm/s. Further, the Ki was 600 nM on Prothrombin and 0.37 nM at Coagulation factor X [2].
On to `Cc1nccn1-c1ccc(NC(=O)c2cc(C(F)(F)F)nn2-c2ccc3onc(N)c3c2)c(C#N)c1`, for which the Permeability with Caco-2 [1] was less than 0.1 ×10⁻⁶ cm/s. This compound had a Ki on Coagulation factor X [2] of 0.52 nM.
The compound `CS(=O)(=O)c1ccccc1-c1ccc(NC(=O)c2cc(C(F)(F)F)nn2-c2ccc3onc(N)c3c2)c(F)c1` came in with a bioavailability in data set [13] of 2%. Moreover, the Ki at Serine protease 1 was greater than 5200 nM; in [4], 16000 nM; at Prothrombin, 6300 nM; in data set [9], 28000 nM; on Coagulation factor X [2], 0.09 nM; on Coagulation factor IX, 3500 nM. Besides, the results for the inhibitory constant (Ki) at Coagulation factor VII and at Chymotrypsinogen B were greater than 15000 nM and 2300 nM, respectively. Moreover, the Permeability with Caco-2 [1] is less than 0.1 ×10⁻⁶ cm/s.
On to `Nc1noc2ccc(-n3nc(C(F)(F)F)cc3C(=O)Nc3ccc(N4CCOCC4)cc3F)cc12`, for which the inhibition constant Ki on Serine protease 1 is greater than 5200 nM; on Prothrombin, 20000 nM; at Coagulation factor X [2], 6.3 nM.
Turning to `Cc1nccn1-c1ccc(NC(=O)c2cc(C(F)(F)F)nn2-c2ccc3onc(N)c3c2)c(-n2ccnc2C)c1`, the figures for the Ki on Prothrombin and on Coagulation factor X [2] were 800 nM and 1.6 nM, respectively.
Taken in the same sequence, the figures for `NCc1nccn1-c1ccc(NC(=O)c2cc(C(F)(F)F)nn2-c2ccc3onc(N)c3c2)c(F)c1` were 3500 nM and 3 nM.
Turning to `CCc1nccn1-c1ccc(NC(=O)c2cc(C(F)(F)F)nn2-c2ccc3onc(N)c3c2)c(F)c1`, in the data set on Caco-2 [1], the Permeability worked out at 3.32 ×10⁻⁶ cm/s. In data set [12], the Binding is 95%. Also, the “concentration doubling aPTT” value in data set [3] is 14.3 µM. The compound further gave an inhibitory constant (Ki) at Coagulation factor X [2] of 0.73 nM.
Consider `CNCc1nccn1-c1ccc(NC(=O)c2cc(C(F)(F)F)nn2-c2ccc3onc(N)c3c2)c(F)c1`, for which the clearance in data set [14] was 18.3 mL/min/kg. Moreover, the Permeability with Caco-2 [1] stood at 0.2 ×10⁻⁶ cm/s. For the same compound, the Binding in data set [12] is given as 85.6%. Further, the “concentration doubling aPTT” value in data set [3] came to 5.9 µM. Moreover, the Ki was 1700 nM at Prothrombin, 0.17 nM at Coagulation factor X [2] and 0.17 nM on Coagulation factor X [16]. Moreover, the bioavailability in data set [15] turned out to be 27%. This compound gave a half-life in [17] of 3.7 h. The Vd in data set [18] is 4.6 L/kg.
